“And” between values parts separate entries of the source, which are not always exact repeats. Identical values can stand only once.
Tests used:
[1] = Loss of clonogenic survival of human prostate cancer TSU-Pr1 cells relative to TG was determined; format: functional
Oryctolagus cuniculus [2] = organism: Oryctolagus cuniculus; experiment: Inhibition of rabbit skeletal muscle sarcoplasmic and endoplasmic reticulum [Ca(2+)]-dependent ATPases(SERCA) activity
How it was run: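 Rabbit skeletal-muscle SR microsomes were prepared by differential centrifugation with a 0.6 M KCl wash. Buffer was pH 7.5 Tris with KCl, MgCl2, EGTA/CaCl2 and A23187. Doses were in nmol/mg SR protein. Activity is % of uninhibited control in triplicate, corrected for residual Ca²⁺-independent ATPase.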

Oryctolagus cuniculus [3] = organism: Oryctolagus cuniculus; experiment: Inhibition of rabbit skeletal muscle SERCA activity relative to TG
[4] = Loss of clonogenic survival of human prostate cancer TSU-Pr1 cells.; format: functional; conditions: read-out: LC50 (the source's name)
How it was run: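 TSU-Pr1 human prostatic cancer cells treated with each analogue. Clonogenic survival compared with untreated controls. Value reported as LC50 (µM), the concentration producing 50% loss of clonogenic survival.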

[5] = Increase in cytosolic [Ca2+] concentration in TSU-Pr1 cells at given effective cytotoxic concentration.; format: functional, Homo sapiens

| Compound | Activity [1] | ID50 (nM (mg SR protein)-1) (Oryctolagus cuniculus [2]) | Activity (Oryctolagus cuniculus [3]) | CC50 [4] [nM] | Activity [5] | [Ca2+] [5] [nM] |
| --- | --- | --- | --- | --- | --- | --- |
| C/C=C(/C)C(=O)O[C@H]1C(C)=C2[C@H]([C@@H]1OC(=O)CCCCCCC)[C@@](C)(OC(C)=O)C[C@H](OC(=O)CCCCCCCCCCCNC(=O)[C@@H](N)CO)[C@@]1(O)[C@H]2OC(=O)[C@@]1(C)O | 30 | 10.3 | 0.8 | 890 | – | – |
| C/C=C(/C)C(=O)O[C@H]1C(C)=C2[C@H]([C@@H]1OC(=O)CCCCCCC)[C@@](C)(OC(C)=O)C[C@H](OC(=O)CCCCCNC(=O)[C@@H](N)CC(C)C)[C@@]1(O)[C@H]2OC(=O)[C@@]1(C)O | >667 | 3840 | 287 | > 20000 | 84 nM and 40 nM | – |
| C/C=C(/C)C(=O)O[C@H]1C(C)=C2[C@H]([C@@H]1OC(=O)CCCCCCC)[C@@](C)(OC(C)=O)C[C@H](OC(=O)CCCCCCCCCCCNC(=O)[C@@H](N)Cc1ccccc1)[C@@]1(O)[C@H]2OC(=O)[C@@]1(C)O | 7 | – | – | 210 | 446 nM and 406 nM | – |
| C/C=C(/C)C(=O)O[C@H]1C(C)=C2[C@H]([C@@H]1OC(=O)CCCCCCC)[C@@](C)(OC(C)=O)C[C@H](OC(=O)CCCCCN)[C@@]1(O)[C@H]2OC(=O)[C@@]1(C)O | >667 | 1330 | 99 | > 20000 | 284 nM | – |
| C/C=C(/C)C(=O)O[C@H]1C(C)=C2[C@H]([C@@H]1OC(=O)CCCCCCC)[C@@](C)(OC(C)=O)C[C@H](OC(=O)CCCCCCCN)[C@@]1(O)[C@H]2OC(=O)[C@@]1(C)O | 128 | 223 | 17 | 3850 | 217 nM | – |
| C/C=C(/C)C(=O)O[C@H]1C(C)=C2[C@H]([C@@H]1OC(=O)CCCCCCC)[C@@](C)(OC(C)=O)C[C@H](OC(=O)CCCCCCCCCCCNC(=O)[C@H](C)N)[C@@]1(O)[C@H]2OC(=O)[C@@]1(C)O | 9.3 | 16.5 | 1.2 | 280 | 410 nM and 338 nM | – |
| C/C=C(/C)C(=O)O[C@H]1C(C)=C2[C@H]([C@@H]1OC(=O)CCCCCCC)[C@@](C)(OC(C)=O)C[C@H](OC(=O)CCC)[C@@]1(O)[C@H]2OC(=O)[C@@]1(C)O [THAPSIGARGIN] | 1 | 13.4 | 1 | 30 | – | – |
| C/C=C(/C)C(=O)O[C@H]1C(C)=C2[C@H]([C@@H]1OC(=O)CCCCCCC)[C@@](C)(OC(C)=O)C[C@H](OC(=O)CCCCCCCCCCCNC(=O)[C@@H](N)CC(C)C)[C@@]1(O)[C@H]2OC(=O)[C@@]1(C)O | 1 | 45 | 3.4 | 30 | 414 nM | 173 |
| C/C=C(/C)C(=O)O[C@H]1C(C)=C2[C@H]([C@@H]1OC(=O)CCCCCCC)[C@@](C)(OC(C)=O)C[C@H](OC(=O)CCCCCCCCCCN)[C@@]1(O)[C@H]2OC(=O)[C@@]1(C)O | 25 | 40 | 3 | 750 | 420 nM and 242 nM | – |
| C/C=C(/C)C(=O)O[C@H]1C(C)=C2[C@H]([C@@H]1OC(=O)CCCCCCC)[C@@](C)(OC(C)=O)C[C@H](OC(=O)CCCCCCN)[C@@]1(O)[C@H]2OC(=O)[C@@]1(C)O | 364 | 1210 | 90 | 10900 | 209 nM | – |
| C/C=C(/C)C(=O)O[C@H]1C(C)=C2[C@H]([C@@H]1OC(=O)CCCCCCC)[C@@](C)(OC(C)=O)C[C@H](OC(=O)CCc1ccc(NC(=O)[C@@H](N)CC(C)C)cc1)[C@@]1(O)[C@H]2OC(=O)[C@@]1(C)O | 29 | 466 | 35 | 880 | – | – |
| C/C=C(/C)C(=O)O[C@H]1C(C)=C2[C@H]([C@@H]1OC(=O)CCCCCCC)[C@@](C)(OC(C)=O)C[C@H](OC(=O)CCCCCCCCCCCN)[C@@]1(O)[C@H]2OC(=O)[C@@]1(C)O | 39 | 35 | 2.6 | 1160 | 369 nM and 235 nM | – |

Reference: ChEMBL document CHEMBL1134327, “Design, synthesis, and pharmacological evaluation of thapsigargin analogues for targeting apoptosis to prostatic cancer cells” (2001)
